# Results of several laboratories.
# Lines come from different studies, so protocols differ.
# Target: Insulin receptor (INSR, Homo sapiens, UniProt P06213)
assay,setting,quantity,result,SMILES
binding,1 µM,remaining binding,66%,COc1ccc2[nH]c3c4[nH]c5ccc(OC)cc5c4c4c(c3c2c1)C(=O)NC4=O
binding,1 µM,remaining binding,85%,COc1ccc2oc(-c3ccc4nc(N)oc4c3)c/c(=N\c3ccccc3NC(=O)CCN)c2c1
"enzyme activity, inhibitor",1 µM,inhibition,0%,CC#CC(=O)N1CCC[C@H]1c1nc(-c2ccc(C(=O)Nc3ccccn3)cc2)c2c(N)nccn12
binding,0.1 µM,remaining binding,83%,C1=C/COCc2cc(ccc2OCCN2CCCC2)Nc2nccc(n2)-c2cccc(c2)COC/1
"binding, competition with immobilised ligand",0.5 µM,remaining binding,100%,CCCCC(=O)Nc1ccc(-c2ccc3ncn(CCC)c(=O)c3c2)cn1
binding,1 µM,remaining binding,96%,C[C@H]1CC[C@H](n2c3cnccc3c3cnc(Nc4ccc5c(n4)CCN(C(=O)CO)C5)nc32)CC1
cell-free assay,1 µM,inhibition,0%,C=CC(=O)N1CCC([C@@H]2CCNc3c(C(N)=O)c(-c4ccc(Oc5ccccc5)cc4)nn32)CC1
"cell-free assay, competition with immobilised ligand",25 µM,remaining binding,89%,N#Cc1ccc(NC(=O)Nc2ccccc2)cc1
